Compound activity deposited in PubChem BioAssay by several laboratories.
AP complement = alternative complement pathway inhibitors, primary screen, biochemical, ELISA, human serum, orthogonally pooled compounds | AID 1235, 2008 | LPS-coated ELISA, C3 deposition; tested in compound mixtures | hit rate 0.08% among 62,000 | inhibition, % at 5 µM;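 active = inhibition above 30% in each of the two pooled mixtures holding the compound, so the lower value exceeds 30%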;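 note: 0% = serum in Mg-EGTA without compound and 100% = EDTA serum blank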
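Test system – human serum alternative complement pathway, C3 deposition on LPS-coated wells · Buffer or medium – diluted human serum in Mg2+-EGTA GVB++ · Compound dosing – 5 µM each compound, pools of ten, 50 µM per pool · Schedule – 1 h serum-compound exposure at 37 °C · Measured by – Anti-C3 ELISA, OD 450 nm · Read-out basis – percent inhibition of C3 deposition onto LPS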
D1 mod = D1 CRE-luciferase signal change, two-sided – cell-based, HEK293 D1, dopamine EC30, D1 allosteric modulator project, primary screen. D(1A) dopamine receptor (Homo sapiens), P21728. dopamine EC30 potentiation; actives deviate in either direction. B-score at 10 µM. hit rate 5.9% among 58,000. AID 641, 2007;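 active = luminescence count or its row- and column-corrected plate score outside the 99.7% band of the plate's sample wells, on either side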
HEK293 NFkB inh = inhibitors of PMA/ionomycin-induced NF-kB reporter, primary screen, antigen receptor NF-kB inhibitor project, cell-based, HEK-293 luciferase reporter, luminescence; AID 465, 2006; HEK-293 NF-kB luciferase reporter; inhibition, % at 3 µM; hit rate 0.21% among 62,000;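 active = inhibition above the mean of all tested compounds plus 3 SD, cut at about 40% in these data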;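 note: 0% = stimulated DMSO wells and 100% = 10 µM reference inhibitor 5653914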
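Reagent: PMA plus ionomycin mix as NF-kB-activating stimulus. Assay system: NF-kB luciferase reporter HEK-293 cells. Technique: luminescence from luciferase substrate reagent. Incubation: 1 h compound pre-incubation, 16 h PMA/ionomycin at 37 °C. Benchmarks: DMSO only as uninhibited control, 10 µM reference inhibitor as full inhibition. Repeats: tested once.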
E coli RNAP = E. coli RNAP inhibitors, biochemical; E. coli RNA polymerase, fluorescence transcription assay; inhibition, %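 (tested at 10 µM)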; hit rate 0.2% among 62,000; AID 559, 2006; in the data active = inhibition above about 20%;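 note: 0% = enzyme without compound and 100% = no enzyme blank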
Target sequence (P0A8V2 whole entry, looked up): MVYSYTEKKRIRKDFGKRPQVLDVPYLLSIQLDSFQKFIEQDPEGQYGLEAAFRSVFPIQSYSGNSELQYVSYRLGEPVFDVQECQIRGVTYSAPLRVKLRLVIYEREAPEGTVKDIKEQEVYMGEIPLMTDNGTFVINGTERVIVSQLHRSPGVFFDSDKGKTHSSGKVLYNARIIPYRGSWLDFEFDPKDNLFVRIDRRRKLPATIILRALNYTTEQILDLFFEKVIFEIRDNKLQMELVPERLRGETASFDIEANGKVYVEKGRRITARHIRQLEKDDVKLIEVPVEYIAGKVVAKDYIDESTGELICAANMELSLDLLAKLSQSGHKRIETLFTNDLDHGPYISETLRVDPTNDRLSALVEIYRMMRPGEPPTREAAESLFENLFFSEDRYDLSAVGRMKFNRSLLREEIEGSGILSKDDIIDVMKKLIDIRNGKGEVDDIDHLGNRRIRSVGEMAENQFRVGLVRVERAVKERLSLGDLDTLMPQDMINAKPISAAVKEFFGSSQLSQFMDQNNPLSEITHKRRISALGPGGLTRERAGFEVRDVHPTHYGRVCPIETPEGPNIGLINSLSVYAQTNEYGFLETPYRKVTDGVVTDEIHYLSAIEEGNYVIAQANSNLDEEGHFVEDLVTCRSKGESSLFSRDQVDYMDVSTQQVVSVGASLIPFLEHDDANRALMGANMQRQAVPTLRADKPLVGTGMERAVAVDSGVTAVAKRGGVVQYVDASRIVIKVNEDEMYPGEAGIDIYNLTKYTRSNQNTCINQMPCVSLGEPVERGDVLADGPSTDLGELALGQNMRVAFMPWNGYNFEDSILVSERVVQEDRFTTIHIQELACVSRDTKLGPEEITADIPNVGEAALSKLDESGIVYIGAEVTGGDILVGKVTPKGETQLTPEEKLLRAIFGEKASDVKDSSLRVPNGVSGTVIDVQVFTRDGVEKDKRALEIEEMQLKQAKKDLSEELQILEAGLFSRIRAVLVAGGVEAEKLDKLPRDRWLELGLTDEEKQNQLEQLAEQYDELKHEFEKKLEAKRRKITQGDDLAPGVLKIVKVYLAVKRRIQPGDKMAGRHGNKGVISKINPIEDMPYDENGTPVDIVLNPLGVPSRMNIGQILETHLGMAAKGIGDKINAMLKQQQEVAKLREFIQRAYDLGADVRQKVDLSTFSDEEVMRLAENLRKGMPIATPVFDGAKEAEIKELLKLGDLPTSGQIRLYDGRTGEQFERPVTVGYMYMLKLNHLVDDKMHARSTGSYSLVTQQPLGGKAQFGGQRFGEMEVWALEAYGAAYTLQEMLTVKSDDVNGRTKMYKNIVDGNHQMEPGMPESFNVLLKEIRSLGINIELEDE
DAT uptake mod = changed hDAT dopamine uptake under cocaine IC80, either direction, primary screen, cocaine antagonist project, cell-based, LLC-PK1 hDAT, [14C]-dopamine uptake, MLSMR | Sodium-dependent dopamine transporter (Homo sapiens), Q01959 | LLC-PK1 hDAT cells, [14C]-dopamine uptake with cocaine IC80; actives deviate in either direction | B-score at 10 µM | hit rate 1.3% among 110,000 | AID 449768, 2010;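 active = Z score or B-score, a plate-position-corrected score, falls beyond the plate's 99.7% confidence bounds, in either direction; inactive = both scores lie inside the 99.7% bounds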;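 note: scored against the spread of the other compound wells on the same plate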
D1 PAM confirm = D1 receptor positive allosteric modulators, retest, confirmation, cell-based, HEK293 D1, CRE-luciferase, duplicate | shares compounds with D1 mod | dopamine EC30 potentiation; stronger effect = higher value | luminescence at 10 µM | hit rate 88% among 2,200 | AID 642, 2007;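 active = luminescence in either of two replicates above the same-plate mean plus 3 SD of the low-dose dopamine control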
D1 no dopamine = D1 receptor agonism without dopamine, confirmation, mechanism study for D1 allosteric modulator project, cell-based, HEK293 D1, CRE-luciferase, secondary assay 1; shares compounds with D1 mod; luminescence at 10 µM; luminescence, no dopamine; stronger effect = higher value; hit rate 0.8% among 1,900; in the data active = luminescence above about 3900
Isoprot counter = counter-screen for D1 modulators: isoproterenol response in HEK293 cells. shares compounds with D1 mod. HEK293 D1 CRE-luciferase, isoproterenol EC30 counter-screen. calls only at 10 µM. hit rate 63% among 2,200;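 active = luminescence in either replicate above plate mean of wells with a partly effective reference agonist dose plus 3 SD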;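 note: isoproterenol raises cAMP through native beta-adrenoceptor Gs so signal bypasses D1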
* hit, by the source's call; i = inactive; . = no result given; + = active, no number. Shown is part of a subset that was picked to be rich in hits.

SMILES	AP complement	D1 mod	HEK293 NFkB inh	E coli RNAP	DAT uptake mod	D1 PAM confirm	D1 no dopamine	Isoprot counter
COc1cccc(N2CC(O)=C(c3nc4ccccc4c(=O)[nH]3)C2=N)c1	9	.	22	7	0.26	.	.	.
N#Cc1nc(-c2cccs2)oc1NCc1ccco1	-13	9.2*	9	-3	0.22	14284*	.	+
OCCSc1ncnc2c1oc1ccccc12	4	2.5	6	3	0.042	.	.	.
CC(C)(C)c1cc(NC(=O)COC(=O)C2CC2)n(-c2ccccc2)n1	10	2.1	7	13	0.39	.	.	.
CCCC(=O)Nc1cccc(-c2nc3cc(C)c(C)cc3o2)c1	10	0.095	-39	6	-0.0092	.	.	.
CCOC(=O)c1cc(C)n(S(=O)(=O)c2ccc(C)cc2)c1C	8	.	15	5	-1	.	.	.
CCNc1nc(Oc2ccc(=O)n(-c3ccccc3)n2)nc(N2CCOCC2)n1	12	10*	-5	2	1.3	18936*	1592	+
CCOC(=O)c1c(CC(C)C)csc1NC=O	17	17*	12	2	1	12684*	1528	+
CC(=O)OCC[N+](C)(C)C	18	6.2*	.	5	-0.29	6608*	1464	+
CCNc1nc(Oc2ccc(C(=O)OCC)cc2)nc(SC)n1	19	-0.64	8	2	0.93	.	.	.
COC(=O)c1ccccc1NC(=O)CN1CCC(NC(=O)c2ccccc2C)CC1	0	4.2*	19	10	0.0096	9492*	1252	+
COc1ccc(N2CCN(Cc3nc4c(c(=O)n(C)c(=O)n4C)n3CCc3ccccc3)CC2)cc1	6	3.5*	1	6	-1.4	7060	1804	+
COc1ccc(-c2ccc(SCC(=O)Nc3cc(C)on3)nn2)cc1OC	12	5.8*	20	-1	-0.39	23296*	1724	+
Nc1c(C(O)(C(F)(F)F)C(F)(F)F)ccc2ccccc12	15	-0.0026	13	4	-2.2	.	.	.
COc1ccc(N2CCN(c3nc(NCCc4ccc(OC)c(OC)c4)nc(OC)n3)CC2)cc1	9	2.8*	-5	-1	0.37	11472*	1500	+
CC(=O)COc1ccc2c3c(c(=O)oc2c1)CCCC3	-28	4.9*	6	-19	0.019	9956*	1048	+
Cc1ccc(C(=O)Nc2cccc(-c3cnc4ccccc4n3)c2)cc1	.	.	.	.	1.5	.	.	.
O=C1CC(N2CCN(c3cccc(C(F)(F)F)c3)CC2)C(=O)N1c1ccccc1 (stereo unspecified)	0	0.89	17	3	-1.2	.	.	.
Cc1nc2ccc(NC(=O)Cc3ccsc3)cc2s1	.	.	.	.	0.18	.	.	.
N=c1sc2ccccc2n1-c1ccccc1	13	21*	-7	1	0.31	9268*	1508	+
c1ccc(CNc2nc3ccccc3n3cnnc23)nc1	16	9.2*	-10	9	-1.2	13992*	.	+
COc1ccc(CCNC(=O)CSc2nnnn2-c2ccccc2)cc1	22	0.14	8	1	1.4	.	.	.
CCOC(=O)c1sc(C)c2c1NC1(CCCCC1)NC2=O	10	6.2*	23	0	0.071	14036*	.	+
NC(=O)C1(N2CCCCC2)CCN(c2ccc3nnc(-c4ccccc4)n3n2)CC1	11	11*	7	7	1.8	18940*	.	+
O=C(CCc1ccccc1)NC(NC(=S)Nc1cccc(Cl)c1)C(Cl)(Cl)Cl (stereo unspecified)	.	.	.	.	2.7	.	.	.
SMILES	AP complement	D1 mod	HEK293 NFkB inh	E coli RNAP	DAT uptake mod	D1 PAM confirm	D1 no dopamine	Isoprot counter
CCS(=O)(=O)NCC(c1cccnc1)N1CCN(c2ccccc2F)CC1 (stereo unspecified)	14	-0.38	12	5	0.84	.	.	.
COc1cccc(-c2nc(CSCC(=O)N3CCc4ccccc43)c(C)o2)c1	-9	0.81	6	-1	-0.041	.	.	.
Cn1c(SCC(=O)N2CCOCC2)nc2sc3c(c2c1=O)CCCC3	-5	0.012	20	6	0.95	.	.	.
N#CCC1c2ccccc2CCN1C(=O)Nc1cccc(Cl)c1 (stereo unspecified)	.	.	.	.	-2.1	.	.	.
CCn1c(Sc2nc(C)nc3scc(-c4cccs4)c23)n[nH]c1=O	-8	8.1*	20	.	3	15492*	1856	+
CC(NS(=O)(=O)c1ccc(Cl)cc1)C(=O)NCc1ccco1 (stereo unspecified)	.	.	.	.	-0.43	.	.	.
Cc1cc(-c2ccccc2)nc2cc(C(N)=O)nn12	13	9.4*	9	9	-0.064	9500*	1480	+
CCCOC(=O)NC(CC)COC(=O)Nc1cccc(C)c1C (stereo unspecified)	8	8.2*	-1	4	0.89	6072	1720	i
CCOC(=O)c1sc(N(Cc2ccccc2)C(=O)CSc2nnc(C3CC3)n2N)nc1C	.	6.2*	21	.	0.22	18736*	1688	+
CCOC(=O)N1CCN(S(=O)(=O)c2ccc3c(c2)CCN3C(=O)C2CCC2)CC1	21	3.3*	4	7	0.89	7472*	1692	i
O=C(c1cccn2c(=O)c3cc(Cl)ccc3nc12)N1CCN(Cc2ccc3c(c2)OCO3)CC1	14	3*	16	0	.	6868*	1600	i
NC(=O)c1cnn2c(C(F)(F)F)cc(-c3ccc(F)cc3)nc12	-12	2.5*	15	8	-0.14	10756*	1664	+
Cc1ccccc1N(C(=O)Cn1nnc(-c2cccs2)n1)C(C(=O)NCCC(C)C)c1ccco1 (stereo unspecified)	.	.	.	.	0.34	.	.	.
CCCCN(CCCC)C(=O)c1ccccc1NC(=O)CN1C(=O)c2ccccc2C1=O	.	.	.	.	0.24	.	.	.
O=C(CN1CCN(c2ccccn2)CC1)Nc1ccc(Cl)c(C(F)(F)F)c1	-4	5.5*	5	-1	0.069	7388	1768	i
CN(C)Cc1c(O)ccc2occ(C(=O)c3ccccc3)c12	7	0.5	13	1	0.66	.	.	.
Cc1cc(C)nc(N2CCC(C(=O)NC3CCCc4ccccc43)CC2)n1 (stereo unspecified)	6	0.2	1	6	-0.39	.	.	.
